PubChem BioAssay
Active and inactive are the calls of the source.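 How the source made its calls, unless noted: active means GFP response above 150% of the DMSO level; inconclusive means fewer than 70 events counted for a yeast strain; inactive means the rest.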

Experiments:
[1] = RPL19A-GFP modulators, yeast TOR pathway, confirmation, cell-based, S. cerevisiae, flow cytometry, cherry picks, mother/daughter gates (AID 2270;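 active means GFP response below 50% of the DMSO control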); settings: S. cerevisiae RPL19A-GFP strain, 3 h, at 10 µM, stronger effect = lower value, 100 = same GFP as DMSO wells
[2] = LAP4-GFP expression modulators in yeast, confirmation, cell-based, cherry picks, flow cytometry, mother/daughter gates (AID 2271;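 active means GFP response above 150% of the DMSO control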;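 further: ratio of sample to DMSO plate mean so 100% equals DMSO level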); settings: S. cerevisiae LAP4-GFP strain, 3 h, at 10 µM, stronger effect = higher value, 100 means same as DMSO control
Method in brief: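 System: GFP-fusion yeast strain | Input: Yeast cells seeded at OD600 of 0.2 | Technique: HT flow cytometry, GFP fluorescence channel | Read-out: % GFP response vs DMSO | Dosing: Single test-compound dose, 10 µM final | Controls: Positive rapamycin (400 ng/mL), negative DMSO | Times: 3 h treatment at 30 °C with rotation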

[3] = modulators of MEP2-GFP levels in yeast, confirmation, S. cerevisiae, flow cytometry GFP, cherry picks (AID 2272;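 active means GFP response above 150% of the DMSO control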;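 further: ratio of well signal to plate DMSO mean so 100% equals DMSO level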); settings: S. cerevisiae MEP2-GFP strain, 3 h, at 10 µM, stronger effect = higher value
[4] = AGP1-GFP expression modulators, hit retest, confirmation, cell-based, flow cytometry, S. cerevisiae, cherry picks (AID 2273);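 further: median GFP channel fluorescence over the whole cell population gate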; settings: S. cerevisiae AGP1-GFP strain, 3 h, at 10 µM
[5] = modulators of CIT2-GFP expression in yeast, confirmation, S. cerevisiae, GFP fusion, cherry picks, mother/daughter gates (AID 2274); settings: S. cerevisiae CIT2-GFP strain, flow cytometry, 3 h, at 10 µM, stronger effect = higher value
[6] = measured here: daughter cell gate
[7] = measured here: mother cell gate
[8] = measured here: daughter cell gate response
[9] = measured here: mother cell gate response

Structure (SMILES) | GFP response vs DMSO [1] | GFP response vs DMSO [1, 6] [%] | GFP response vs DMSO [1, 7] [%] | GFP response relative to DMSO [2] | GFP response relative to DMSO [2, 8] [%] | GFP response relative to DMSO [2, 9] [%] | GFP response vs DMSO [3] | GFP response, % of DMSO [4] | GFP response, % of DMSO [5] | GFP response, % of DMSO [5, 6] [%] | GFP response, % of DMSO [5, 7] [%]
Cc1nc2ccc(Br)cn2c1C(=O)N/N=C\c1ccccc1Cl | 95.4% (inactive) | 95.6 | 96.6 | 94.1% (inactive) | 94.4 | 96.1 | 96.2% (inactive) | 98% (inactive) | 99.7% (inactive) | 99.1 | 99.7
COc1ccc(C2CC(c3cccs3)=NN2S(=O)(=O)c2ccc(C)cc2)cc1 (stereo not drawn) | 98.7% (inactive) | 99.1 | 98.6 | 106% (inactive) | 105 | 107 | 104% (inactive) | 106% (inactive) | 106% (inactive) | 106 | 106
Cc1ccc(N2C(=O)C3C4C=CC(CNC(=S)N5CCN(c6ccccc6)CC5)(O4)C3C2=O)cc1 (stereo not drawn) | 102% (inactive) | 101 | 101 | 89% (inactive) | 94.1 | 92.1 | 100% (inactive) | 96.5% (inactive) | 110% (inactive) | 105 | 113
COC(=O)Cc1csc(Nc2ccc(F)c(Cl)c2)n1 | 101% (inactive) | 102 | 100 | 97.4% (inactive) | 98.7 | 98.3 | 95.7% (inactive) | 93.7% (inactive) | 110% (inactive) | 106 | 107
Cc1cc(C)n2nc(C(=O)NC(c3ccccc3)c3ccccc3)nc2n1 | 98.6% (inactive) | 99.9 | 98.2 | 98.6% (inactive) | 99.7 | 99.2 | 98.8% (inactive) | 104% (inactive) | 111% (inactive) | 110 | 112
O=C(/C=C/c1cc(Br)ccc1O)c1ccco1 | 99.9% (inactive) | 101 | 99 | 151% (active) | 135 | 153 | 122% (inactive) | 100% (inactive) | 95% (inactive) | 98.3 | 91
N=C1S/C(=C\c2ccco2)C(=O)N1c1nccs1 | 109% (inactive) | 108 | 100 | 168% (active) | 145 | 168 | 112% (inactive) | 95.7% (inactive) | 108% (inactive) | 108 | 103
CC(=O)Nc1ccc(NC(=O)c2nc(S(=O)(=O)Cc3cccc(C)c3)ncc2Cl)cc1 | 102% (inactive) | 99.5 | 103 | 93.8% (inactive) | 97.2 | 95.2 | 100% (inactive) | 97.4% (inactive) | 104% (inactive) | 103 | 105
